Test results taken from ChEMBL document CHEMBL3862007, “Synthesis and antimicrobial activity of small cationic amphipathic aminobenzamide marine natural product mimics and evaluation of relevance against clinical isolates including ESBL-CARBA producing multi-resistant bacteria” (Bioorg Med Chem, 2016).

Tests used:
Staphylococcus aureus [1] = assay: Antibacterial activity against Staphylococcus aureus ATCC 9144 after 48 hrs by microdilution method; type: functional; details: ATCC 9144, 48 h
[2] = Antibacterial activity against methicillin-resistant Staphylococcus epidermidis RP62A CCUG 31568 (ATCC 35984) after 48 hrs by microdilution method; type: functional
Procedure, shortened: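 Broth microdilution MIC against the reference-strain panel. Compounds were supplied as HCl salts for aqueous solubility in the test medium. Precipitation in the test buffer is flagged at higher concentrations.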

Bacillus subtilis [3] = assay: Antibacterial activity against Bacillus subtilis 168 ATCC 23857 after 48 hrs by microdilution method; type: functional; details: subsp. subtilis str. 168 ATCC 23857, 48 h
[4] = system: Corynebacterium glutamicum; assay: Antibacterial activity against Corynebacterium glutamicum ATCC 13032 after 48 hrs by microdilution method; type: functional; details: ATCC 13032, 48 h
Escherichia coli [5] = assay: Antibacterial activity against Escherichia coli ATCC 25922 after 48 hrs by microdilution method; type: functional; details: ATCC 25922, 48 h
Pseudomonas aeruginosa [6] = assay: Antibacterial activity against Pseudomonas aeruginosa PAO1 DSM 19880 (ATCC 15692) after 48 hrs by microdilution method; type: functional
[7] = Hemolytic activity in human RBC after 1 hr; type: ADME, cell-based; details: Erythrocyte
[8] = Selectivity index, ratio of hemolytic EC50 for human RBC to MIC for Staphylococcus aureus ATCC 9144
Staphylococcus aureus [9] = assay: Antibacterial activity against Staphylococcus aureus clinical isolate after 24 hrs by microdilution method; type: functional
Enterococcus sp. = assay: Antibacterial activity against Enterococcus sp. clinical isolate after 24 hrs by microdilution method; type: functional
Escherichia coli [10] = assay: Antibacterial activity against Escherichia coli clinical isolate after 24 hrs by microdilution method; type: functional
Pseudomonas aeruginosa [11] = assay: Antibacterial activity against Pseudomonas aeruginosa clinical isolate after 24 hrs by microdilution method; type: functional
Klebsiella pneumoniae = assay: Antibacterial activity against Klebsiella pneumoniae clinical isolate after 24 hrs by microdilution method; type: functional
Bacillus subtilis [12] = assay: Membranolytic activity in Bacillus subtilis 168 ATCC 23857 carrying pCSS962 plasmid measured every second for 30 secs by luciferase reporter assay; type: functional; details: subsp. subtilis str. 168 ATCC 23857
Procedure, shortened: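 B. subtilis 168 carrying pCSS962 (luciferase-expressing) was added as a suspension already containing D-luciferin, with luminescence read in real time up to 120 s. Water served as the untreated control. Chlorhexidine was added to all samples at 30 s as a membranolytic control. Fold induction is the peak sample luminescence over the water-control maximum after chlorhexidine, from two independent experiments.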

[13] = Aqueous solubility of the compound; type: physicochemical; details: buffer

SMILES	MIC (Staphylococcus aureus [1])	MIC [2]	MIC (Bacillus subtilis [3])	MIC [4]	MIC (Escherichia coli [5])	MIC (Pseudomonas aeruginosa [6])	EC50 [7]	Selectivity Index [8]	MIC (Staphylococcus aureus [9])	MIC (Enterococcus sp.)	MIC (Escherichia coli [10])	MIC (Pseudomonas aeruginosa [11])	MIC (Klebsiella pneumoniae)	Activity (Bacillus subtilis [12])	solubility [13]
CN(C(=O)c1cc(C(C)(C)C)cc(C(C)(C)C)c1)c1ccc(C(=O)NCCCN)cc1.Cl	> 128 µg/mL	> 128 µg/mL	128 µg/mL	64 µg/mL	> 128 µg/mL	> 128 µg/mL	172 µg/mL	< 1.3							
CC(C)(C)c1cc(NC(=O)c2ccc(C(=O)NCCCNC(=N)N)cc2)cc(C(C)(C)C)c1.Cl	4 µg/mL	8 µg/mL	4 µg/mL	2 µg/mL	8 µg/mL	8 µg/mL	42 µg/mL	10.5	4 µg/mL	8 µg/mL	8 µg/mL	8 µg/mL	16 µg/mL		
CC(C)(C)c1cc(NC(=O)c2ccc(C(=O)NCCN)cc2)cc(C(C)(C)C)c1.Cl	8 µg/mL	8 µg/mL	4 µg/mL	8 µg/mL	8 µg/mL	16 µg/mL	21 µg/mL	2.6							
CC(C)(C)c1cc(C(=O)Nc2cc3ccccc3cc2C(=O)NCCNC(=N)N)cc(C(C)(C)C)c1.Cl	2 µg/mL	2 µg/mL	1 µg/mL	1 µg/mL	16 µg/mL	64 µg/mL	> 16 µg/mL	> 8	4 µg/mL	8 µg/mL	16 µg/mL	> 64 µg/mL	32 µg/mL		
CC(C)(C)c1cc(C(=O)Nc2ccc(C(=O)NCCN)cc2)cc(C(C)(C)C)c1.Cl	8 µg/mL	8 µg/mL	4 µg/mL	4 µg/mL	8 µg/mL	16 µg/mL	28 µg/mL	3.5	8 µg/mL	16 µg/mL	8 µg/mL	16 µg/mL	16 µg/mL		
CC(C)(C)c1cc(C(=O)Nc2cccc(C(=O)NCCCNC(=N)N)c2)cc(C(C)(C)C)c1.Cl	4 µg/mL	8 µg/mL	4 µg/mL	4 µg/mL	8 µg/mL	16 µg/mL	59 µg/mL	14.8						Dose-dependent effect	
CC(C)(C)c1cc(C(=O)Nc2ccc(C(=O)NCCNC(=N)N)cc2)cc(C(C)(C)C)c1.Cl	4 µg/mL	4 µg/mL	4 µg/mL	2 µg/mL	8 µg/mL	16 µg/mL	38 µg/mL	9.5	4 µg/mL	8 µg/mL	8 µg/mL	> 64 µg/mL	16 µg/mL	Dose-dependent effect	
CC(C)(C)c1cc(C(=O)Nc2cccc(C(=O)NCCN)c2)cc(C(C)(C)C)c1.Cl	16 µg/mL	8 µg/mL	8 µg/mL	8 µg/mL	16 µg/mL	16 µg/mL	39 µg/mL	2.4							
CC(C)(C)c1cc(C(=O)NCc2ccc(C(=O)NCCNC(=N)N)cc2)cc(C(C)(C)C)c1.Cl	8 µg/mL	8 µg/mL	8 µg/mL	2 µg/mL	16 µg/mL	16 µg/mL	52 µg/mL	6.5							Insoluble
CC(C)(C)c1cc(C(=O)Nc2ccc(C(=O)NCCCNC(=N)N)cc2)cc(C(C)(C)C)c1.Cl	4 µg/mL	4 µg/mL	4 µg/mL	2 µg/mL	8 µg/mL	16 µg/mL	62 µg/mL	15.5							
CN(C(=O)c1cc(C(C)(C)C)cc(C(C)(C)C)c1)c1ccc(C(=O)NCCN)cc1								0.3							
